Laboratory results reported in ChEMBL document CHEMBL4834402, “Discovery of TAK-981, a First-in-Class Inhibitor of SUMO-Activating Enzyme for the Treatment of Cancer” (J Med Chem, 2021).
Activity calls are given as the source filed them. The calls are words filed in the database; no cut-off is given here.

Tests used:
HCT-116 [1] = assay: Antitumor activity against human HCT116 cells xenografted in sc dosed NCr nude mouse assessed as tumor growth inhibition administered on day 1, 4, 8, 11, 15, 18 and 21 by vernier caliper method; type: functional, organism-based; settings: dose 200.0 mg/kg, time 21.0 day
In short: (§1)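 Female NCr nude mice with HCT-116 tumors, n = 10/arm, dosed subcutaneously until Day 21. Schedules were BID x21 (days 1–21) or BID BIW (days 1, 4, 8, 11, 15, 18, 21).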

[2] = Oral bioavailability in rat plasma at 10 mg/kg; type: ADME, organism-based
OCI-Ly10 [3] = assay: Cytotoxicity against human OCI-LY10 cells assessed as reduction in cell viability after 72 hrs by CellTiter-Glo luminescent assay; type: functional, cell-based; settings: OCI-Ly10, 72 h
[4] = Apparent permeability across apical to basolateral side in human Caco2 cells; type: ADME, cell-based; settings: Caco-2
[5] = Clearance in rat plasma at 1 mg/kg, iv; type: ADME, organism-based; settings: in vivo
[6] = Lipophilicity, logD of compound at pH 7.4; type: physicochemical; settings: buffer
[7] = AUC in rat plasma at 10 mg/kg, po; type: ADME, organism-based; design: dose 10 mg/kg
[8] = Dissociation constant , pKa of the compound; type: physicochemical
[9] = Apparent permeability across basolateral to apical side in human Caco2 cells; type: ADME, cell-based; settings: Caco-2
HCT-116 [10] = assay: Cytotoxicity against human HCT116 cells assessed as reduction in cell viability after 72 hrs by CellTiter-Glo luminescent assay; type: functional, cell-based; settings: HCT-116, 72 h
NEDD8 activating enzyme = biological target: T1, NEDD8 activating enzyme (Homo sapiens, UniProt Q8TBC4); assay: Inhibition of recombinant NAE (unknown origin) in presence of ATP at Km concentration by HTRF assay; type: protein-complex assay
T1 sequence (Q8TBC4 whole entry): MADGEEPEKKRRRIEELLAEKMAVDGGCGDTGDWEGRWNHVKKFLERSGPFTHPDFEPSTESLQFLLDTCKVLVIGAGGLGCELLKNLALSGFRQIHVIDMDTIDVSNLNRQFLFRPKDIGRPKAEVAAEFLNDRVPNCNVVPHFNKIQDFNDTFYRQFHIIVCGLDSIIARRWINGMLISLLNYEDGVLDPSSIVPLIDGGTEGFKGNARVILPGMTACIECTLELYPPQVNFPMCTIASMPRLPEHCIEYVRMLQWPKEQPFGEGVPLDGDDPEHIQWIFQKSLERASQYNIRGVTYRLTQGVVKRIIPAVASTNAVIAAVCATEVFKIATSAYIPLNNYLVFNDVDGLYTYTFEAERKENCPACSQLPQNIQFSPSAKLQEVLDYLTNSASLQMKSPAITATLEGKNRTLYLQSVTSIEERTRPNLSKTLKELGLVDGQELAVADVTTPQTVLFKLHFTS
T1 sequence (Q13564 whole entry): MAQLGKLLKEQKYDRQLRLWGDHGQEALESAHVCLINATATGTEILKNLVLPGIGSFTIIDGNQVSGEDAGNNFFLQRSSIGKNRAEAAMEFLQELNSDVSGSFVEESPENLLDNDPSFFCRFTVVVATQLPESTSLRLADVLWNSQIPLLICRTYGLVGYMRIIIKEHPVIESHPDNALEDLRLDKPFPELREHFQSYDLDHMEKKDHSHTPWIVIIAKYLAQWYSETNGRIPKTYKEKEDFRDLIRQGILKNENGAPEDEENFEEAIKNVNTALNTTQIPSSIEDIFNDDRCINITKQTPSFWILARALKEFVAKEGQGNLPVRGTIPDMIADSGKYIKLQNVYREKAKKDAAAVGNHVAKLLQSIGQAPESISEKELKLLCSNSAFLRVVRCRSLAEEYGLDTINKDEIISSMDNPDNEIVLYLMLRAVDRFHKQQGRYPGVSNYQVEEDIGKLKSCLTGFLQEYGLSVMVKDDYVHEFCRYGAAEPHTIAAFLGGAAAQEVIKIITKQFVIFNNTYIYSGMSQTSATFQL

[11] = Clearance in rat blood at 1 mg/kg, iv; type: ADME, organism-based; settings: in vivo
[12] = AUC in rat blood at 1 mg/kg, iv; type: ADME, organism-based; design: dose 1 mg/kg
HCT-116 [13] = assay: Antitumor activity against human HCT116 cells xenografted in sc dosed NCr nude mouse assessed as tumor growth inhibition administered twice per day for 21 days by vernier caliper method; type: functional, organism-based; settings: dose 150.0 mg/kg, time 21.0 day; in short: as §1
Carbonic anhydrase 1 = Carbonic anhydrase 1 (Homo sapiens, UniProt P00915); assay: Inhibition of human erythrocyte CA1 using fluorescein diacetate as substrate at […] by fluorometric esterase assay
[14] = Oral bioavailability in rat blood at 10 mg/kg; type: ADME, organism-based
[15] = Half life in rat plasma at 1 mg/kg, iv; type: ADME, organism-based
[16] = AUC in rat plasma at 1 mg/kg, iv; type: ADME, organism-based; design: dose 1 mg/kg
[17] = Volume of distribution at steady state in rat blood at 1 mg/kg, iv; type: ADME, organism-based; settings: read-out: Vdss
[18] = Volume of distribution at steady state in rat plasma at 1 mg/kg, iv; type: ADME, organism-based; settings: read-out: Vdss
[19] = AUC in rat blood at 10 mg/kg, po; type: ADME, organism-based; design: dose 10 mg/kg
HCT-116 [20] = assay: Antitumor activity against human HCT116 cells xenografted in sc dosed NCr nude mouse assessed as tumor growth inhibition administered on day 1, 2, 8, 9, 15, […] and […] by vernier caliper method; type: functional, organism-based; settings: dose 150.0 mg/kg, time 21.0 day
[21] = Half life in rat blood at 1 mg/kg, iv; type: ADME, organism-based
OCI-Ly10 [22] = assay: Antitumor activity against human OCI-Ly10 cells xenografted in CB17 SCID mouse assessed as tumor growth inhibition at 50 mg/kg, sc mg/kg administered once daily for 21 days and measured twice weekly; type: functional, organism-based; settings: time 21.0 day
In short: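 Female CB17 SCID mice carrying OCI-Ly10 tumors (~200 mm3) were randomized, n = 8/group, with treatment from Day 1. Schedules were QD x21 (Days 1–21) or QD x3/week (three consecutive dosing days, four off). Tumor volume was measured twice weekly.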

HCT-116 [23] = assay: Antitumor activity against human HCT-116 cells xenografted in Ncr/nude mouse assessed as tumor growth inhibition at 50 mg/kg, sc administered once daily for 21 days and measured twice weekly; type: functional, organism-based; settings: time 21.0 day
In short: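 Female Ncr/nude mice carrying HCT-116 tumors (~200 mm3) were randomized, n = 8/group, with treatment from Day 1. Schedules were QD x21 (Days 1–21) or QD x3/week (three consecutive dosing days, four off). Tumor volume was measured twice weekly.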

[24] = biological target: T2, SUMO-activating enzyme (Homo sapiens) (UniProt Q9UBE0+Q9UBT2); assay: Inhibition of SAE in human HCT116 cells xenografted in NCr nude mouse assessed as reduction in SUMO2/3 protein conjugates at 50 mg/kg, iv and measured up to 16 hrs by immunohistochemistry analysis; type: organism-based; settings: HCT-116
In short: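 HCT-116 tumors in female Ncr nude mice, n = 3 per time point, after a single IV dose at t = 0. SUMO2/3 conjugation in tumors measured by IHC at 2, 4, 8 and 16 h. Read-out is nuclei staining positive for SUMO2/3 conjugates over total nuclei, normalized to vehicle-treated animals (time = 0 h), expressed as percent inhibition.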

[25] = biological target: T2, SUMO-activating enzyme (Homo sapiens); assay: Inhibition of SAE in human HCT116 cells xenografted in NCr nude mouse assessed as improvement in SUMO-inhibitor adduct durability at 50 mg/kg, iv and measured up to 16 hrs by mass spectrometry; type: organism-based; settings: HCT-116
In short: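 Single IV dose at t = 0 to female Ncr nude mice bearing HCT-116 tumors, n = 3 per time point. Tumors harvested 2, 4, 8 and 16 h post-injection. Read-out is the adduct/SAE ratio: quantity of SUMO-compound adduct over quantity of total SAE enzyme, both measured by mass spectrometry. Values are averaged per time point.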

Chain of Carbonic anhydrase 1 (P00915 whole entry): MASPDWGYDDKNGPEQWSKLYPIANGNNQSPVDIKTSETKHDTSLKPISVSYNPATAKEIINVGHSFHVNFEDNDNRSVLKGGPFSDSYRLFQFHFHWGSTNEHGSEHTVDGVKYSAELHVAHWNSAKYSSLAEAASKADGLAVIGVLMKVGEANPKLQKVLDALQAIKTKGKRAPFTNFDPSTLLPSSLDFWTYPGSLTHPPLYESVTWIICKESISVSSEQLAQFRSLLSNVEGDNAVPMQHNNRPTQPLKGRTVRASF

In the case of `NS(=O)(=O)OC[C@H]1C[C@@H](Nc2ncncc2C(=O)c2ccn(Cc3cccc(Br)c3)n2)C[C@@H]1O`, the Activity (HCT-116 [1]) is reported as “Dose-Dependent Effect”, the bioavailability [2] is reported as 7.1% and the EC50 (OCI-Ly10 [3]) is reported as 55 nM. For the same molecule, the Papp A→B [4] was 1.2 ×10⁻⁶ cm/s, the clearance [5] was 85 mL/min/kg and the logD [6] was 2.6. For the same molecule, the AUC [7] was 0.1 µM·h, the pKa [8] was 3.6 and the Papp B→A [9] was 64 ×10⁻⁶ cm/s. It also gave an EC50 (HCT-116 [10]) of 90 nM, an IC50 (NEDD8 activating enzyme) of 228 nM and a clearance [11] of 1.67 mL/min/kg. The AUC [12] was 19.1 µM·h, the Activity (HCT-116 [13]) was “Dose-Dependent Effect” and the IC50 (Carbonic anhydrase 1) was 50 nM. It also gave a bioavailability [14] of 6.9%, a half-life [15] of 0.9 h and an AUC [16] of 0.4 µM·h. The Vd [17] was 0.1 L/kg, the Vd [18] was 5.1 L/kg and the AUC [19] was 10.8 µM·h. For the same molecule, the Activity (HCT-116 [20]) was “Dose-Dependent Effect” and the half-life [21] was 1.2 h.

For `Cc1sc(C(=O)c2cncnc2N[C@@H]2C[C@H](COS(N)(=O)=O)[C@@H](O)C2)cc1C1OCCc2ccc(Cl)cc21` (stereo in doubt), the Activity (OCI-Ly10 [22]) was “Active”, the Activity (HCT-116 [23]) was “Active” and the inhibition [24] was “Active”. The inhibition [25] was “Active”.
